Assay outcomes as filed in PubChem BioAssay.
HSF-1 act – increases HSF-1 driven luciferase reporter signal | AID 504408 | NIH3T3-HGL HSF-1 luciferase reporter, MG132, 8 h; 100% = twice DMSO control signal | hit rate 1.7% among 300,000 | activation, % at 9 µM;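 active means mean replicate activation of at least 50% with a set share of replicates each reaching 50%; inconclusive means only one of those two conditions met; inactive means mean below 50% and too few replicates reaching it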;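 further: 0% = median of the neutral control wells and 100% = twice that signal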
HSF1 inhib – HSF1 inhibition | NIH3T3-HGL HSE-luciferase, MG132-induced, luminescence 8 h; active compounds read low | activity change, negative = inhibition, % at 7.5 µM (by protocol) | hit rate 0.77% among 300,000 | AID 2098;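 active means more than half of replicate wells show activity change below -50%, luminescence cut by over half; inconclusive means some wells, but at most half, below -50%; inactive means no replicate well below -50%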;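 further: luciferase reports HSF-1 transcriptional activity via heat shock element; 0% = median of DMSO wells and -100% = zero luminescence signal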
T cruzi inh – blocks replication of Trypanosoma cruzi. T. cruzi beta-gal in NIH3T3, luminescence, 90 h. inhibition, % (test concentration not listed). hit rate 1.4% among 300,000;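 active means mean inhibition across valid replicates above about 55%, limit read from the data; inconclusive means mean below that limit but half or more replicates reach it; inactive means mean below it, under half of replicates reach it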;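 further: signal also drops with host cell toxicity which is not excluded here; 0% = plate median of DMSO wells and 100% = zero luminescence signal; higher percent means less beta-gal luminescence so fewer parasites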
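Incubation – ≥90 h infection period, 3 h prior cell attachment · System – NIH/3T3 fibroblasts plus reporter T. cruzi · Doses – compound pinned at 50 nL/well, DMSO · Read-out basis – percent inhibition of parasite-derived β-gal signal · Signal – luminescent β-galactosidase signal after 60 min lysis · Also added – 5000 T. cruzi trypomastigotes/well · Medium – Low-serum DMEM with 2% FBS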
Hsp70 activator – Hsp70 transcriptional activation, primary screen | AID 1203 | activation, % at 10 µM | HeLa Hsp70 promoter luciferase reporter, luminescence; scaled: vehicle 0, proteasome-inhibitor control 100% | hit rate 0.04% among 200,000;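 active means activation above the mean across all tested compounds plus 3 SD, cutoff set per campaign, cut at about 5.5% in these data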;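 further: 100% = MG132 at 30 µM as the positive control and 0% = DMSO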
L major viab – reduces viability of Leishmania major promastigotes; resazurin fluorescence viability; inhibition, % at 10 µM; hit rate 9% among 200,000; in the data active means inhibition above about 50%;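 further: promastigotes grown with compound for 44 hours at 28 °C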
The depositor's hits bear a star; u = inconclusive; x = no result shown. This excerpt belongs to a sample that is enriched for hits.

SMILES | HSF-1 act | HSF1 inhib | T cruzi inh | Hsp70 activator | L major viab
O=C(Nc1ccccc1)c1nc2ccccc2s1 | 59* | 24 | -23 | 0 | -4
Cc1ccc(C2c3c(C)nn(-c4ccc([N+](=O)[O-])cc4)c3N=C3C(=O)Nc4ccccc4N32)cc1 (centres undefined) | -21 | -2 | 65* | 0 | 99*
CNCCCOc1cccc(Oc2ccccc2)c1 | 16 | -6 | 60* | 0 | 99*
CC(=O)c1cccc(NC(=O)c2ccc(Br)o2)c1 | 34 | 4 | -9 | 0 | 14
CCc1nnc(NS(=O)(=O)c2ccc(NCc3cc(Cl)cc(Cl)c3O)cc2)s1 | -9 | -8 | -4 | x | x
C=CCO/N=C(/C)c1c(O)c(CC)c(-c2ccccc2)n(-c2ccccc2)c1=O | 0 | -1 | -2 | 0 | 51*
CC[n+]1c(/C=C/c2cc([N+](=O)[O-])ccc2O)ccc2ccccc21 | -67 | -58* | 52 | x | x
CC1(C)CC(=O)C2=C(C1)NC(SCC(=O)Nc1ccccc1)=C(C#N)C2c1ccco1 (centres undefined) | -3 | 6 | 8 | 0 | 1
COc1cccc(CNC(=O)Cn2cccc2C(=O)c2ccccc2C)c1 | 1 | 10 | -8 | x | x
CCCn1c(N2CCN(CC(=O)Nc3ccc4c(c3)OCCO4)CC2)nc2ccccc21 | 0 | 3 | 10 | 0 | 79*
Cc1ccc(Nc2nc(N)nc(CN3CCCCCC3)n2)c(C)c1 | -13 | -8 | 8 | 0 | 5
N/C(=N\OC(=O)c1ccc2ccccc2c1)c1ccccc1Cl | 47 | 31 | 72* | x | x
CCc1cc2c(=O)c(-c3ccc4c(c3)OCCO4)coc2c(CN2CCCCC2C)c1O (centres undefined) | 2 | 4 | 56* | 0 | 8
COc1cc(C(=O)NC2CCN(Cc3ccccc3)CC2)cc(Cl)c1OC | 4 | -2 | 17 | x | x
CCc1ccc(OCC(=O)NNC(=O)C2CCC2)cc1 | -1 | 0 | -11 | x | x
CCc1nc(SCC(=O)Nc2ccc(OC)cc2[N+](=O)[O-])n[nH]1 | x | x | -4 | x | x
O=C(NCC(=O)N1CCN(c2ccccc2O)CC1)c1ccc(Br)o1 | -62 | -52* | 23 | x | x
CCc1ccc(C2C(C#N)=C(N)N(N(C)C)C3=C2C(=O)CCC3)cc1 (centres undefined) | 6 | -4 | 8 | x | x
Cc1cc(C)nc(NNC2=CC(=[N+]3CCCCC3)CC(C)(C)C2)n1 | -77 | -71* | 5 | 0 | -1
C=CCN1C(=O)c2ccc(C(=O)N(C)CC(=O)Nc3ccccc3Br)cc2C1=O | -5 | -3 | -16 | x | x
CCCOc1cccc(-c2cc(C(=O)N/N=C/c3ccccn3)c3ccccc3n2)c1 | 143* | 109 | 22 | x | x
COc1ccc(CN(C)Cc2c(O)ccc3cc(Br)ccc23)cc1OC | 114* | 87 | 3 | x | x
O=C(COC(=O)CC(c1ccccc1)c1ccccc1)Nc1c(F)cccc1F | -18 | 2 | -19 | 0 | 50*
COc1cccc(Oc2cn[nH]c2-c2ccc(OC)cc2O)c1 | 13 | 6 | 7 | 0 | 32
CC(=O)c1ccc(NC(=S)Nc2cccc3ccccc23)cc1 | -72 | -67* | 1 | x | x
SMILES | HSF-1 act | HSF1 inhib | T cruzi inh | Hsp70 activator | L major viab
CCOCCCN(C(=O)c1snc(C(N)=O)c1N)C(C(=O)NCCC(C)C)c1ccc(F)cc1 (centres undefined) | 53* | 26 | -11 | x | x
COc1cccc(NC(=O)c2cc3cccc(OC)c3o/c2=N\O)c1 | 59* | 19 | -11 | x | x
C(=N\Nc1nc2ccccc2[nH]1)/c1c[nH]c2ccccc12 | 309* | 244 | u | 0 | 99*
Clc1ccc(C2=NN(c3ccccc3)C(c3ccco3)C2)cc1 (centres undefined) | 17 | 4 | 19 | x | x
CCOC(=O)C1CCCN(CCC(=O)Nc2cc(C)cc(C)c2)C1 (centres undefined) | -5 | 1 | 10 | 0 | 48
CCc1ccccc1NC(=O)CSc1nc2n[nH]c(C)c2c(=N)n1-c1cccc(OC)c1 | 7 | 8 | 8 | 0 | 90*
COc1ccc(NC(=O)CSc2ccc3nnc(-c4cccnc4)n3n2)cc1OC | -1 | -8 | 8 | x | x
Cc1ccc(/C=C/C(=O)c2ccccc(=O)c2O)c(C)c1 | -18 | -3 | 28 | 0 | 81*
Cc1nnc(N/N=C/c2ccc(-c3ccccc3F)o2)n1N | 37 | 27 | 1 | 0 | 48
COc1ccc(-c2cc(C(=O)N3CCCCCC3)c3cc(C)ccc3n2)cc1 | -9 | -1 | -10 | x | x
COC(=O)c1c(C)[nH]c(C(=O)/C=C/c2ccccc2)c1C | 59* | 27 | 5 | 0 | 5
c1ccc2c(c1)[nH]c1c(N3CCCC3)ncnc12 | -8 | 2 | 15 | 0 | 58*
COc1ccc(C(C[N+](=O)[O-])c2c(C)[nH]n(-c3ccccc3)c2=O)cc1 (centres undefined) | 12 | 7 | -1 | x | x
O=C1S/C(=C\c2ccc(Cl)cc2)C(=O)N1CCn1cnnn1 | 28 | -2 | -10 | 1 | 27
Cn1c(-c2ccccc2)cnc1NCc1cccc([N+](=O)[O-])c1 | -11 | -10 | 14 | x | x
CN(C)c1ccc(C(CNS(=O)(=O)c2ccc([N+](=O)[O-])cc2)N2CCCC2)cc1 (centres undefined) | 6 | 3 | 42 | x | x
CC1CCc2nc3ccccc3c(C(=O)OCC(=O)N3CCc4ccccc43)c2C1 (centres undefined) | 5 | -4 | 43 | 1 | 4
Cc1ccc(C)c(NC(=O)CCc2nnc3ccc(N4CCCCC4)nn23)c1 | 3 | 3 | 2 | x | x
C=CCn1c(N2CCOCC2)nc2c1c(=O)[nH]c(=O)n2C | -1 | -6 | -2 | 1 | -2
COc1ccc(C(C(=O)NC(C)(C)C)N(Cc2ccccc2)C(=O)CCC(=O)Nc2cc(C)on2)cc1 (centres undefined) | 4 | -1 | 3 | 0 | 95*
Cn1cc(Br)c(C(=O)Nc2ncc(Br)s2)n1 | -28 | -5 | -10 | 0 | 2
CCN(c1ccccc1)S(=O)(=O)c1ccc(C(=O)N(C)CCc2ccc(OC)c(OC)c2)cc1 | -10 | -6 | 4 | x | x
Cc1ccc(N2CC(C(=O)Nc3nnc(SCC(=O)Nc4cc(C)on4)s3)CC2=O)cc1 (centres undefined) | -8 | -12 | -3 | 0 | 60*
Nc1ncnc(Sc2ncccn2)c1[N+](=O)[O-] | -20 | u | 37 | 0 | 59*
O=C(O)CCC(NC(=O)c1ccc(Cl)cc1)C(=O)O (centres undefined) | -17 | 2 | -7 | 0 | -3
c1ccc2[nH]c(-c3cnco3)cc2c1 | -2 | -4 | -16 | x | x
Cc1ccc(N=Cc2cc(Cc3ccccc3Cl)cc([N+](=O)[O-])c2O)c(O)c1 | 34 | 6 | -2 | 0 | 73*
O=C1CC(c2ccccc2)n2nc(NC(=O)c3ccccc3)nc2N1 (centres undefined) | 64* | 13 | -16 | 0 | -4
COCc1c(Br)c(C)nc(OCC(=O)N/N=C/c2cc(C)n(-c3ccc([N+](=O)[O-])cc3)c2C)c1C#N | x | x | 63* | 0 | -2
